Screening data as filed in PubChem BioAssay.
HGIII-sPLA2 inh – human group III sPLA2 inhibitors, primary screen, biochemical, QFRET, BODIPY PC-A2 liposome substrate. actives 0.56% (n = 370,000). QFRET BODIPY PC-A2 liposome hydrolysis, fluorescence. inhibition, % at 12.2 µM. AID 743126, 2013;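 active means inhibition above mean plus 3 SD of compounds lying within the high and low control bounds, cut at about 19% in these data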;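 further: 0% = median of test compound wells and 100% = no enzyme DMSO wells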
Arrestin-AP2 inh – inhibitors of beta-arrestin/AP2 binding, primary screen, biochemical, GPCR trafficking, flow cytometry; actives 0.31% (n = 340,000); inhibition, % at 10 µM; beta-arrestin 1 C-terminal peptide binding to AP2 beta2-adaptin appendage (human); AID 504490, 2011; FITC-arrestin peptide / GST-AP2 beads; AP2 beta2 appendage carries R879A mutation;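 active means inhibition above a set limit, near 3 SD of compounds lacking own fluorescence, cut at about 54% in these data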;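 further: plate controls were DMSO wells for no effect and 5 µM unlabelled arrestin peptide for full effect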
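System: GST-tagged AP2 beta2-adaptin appendage (R879A) on 4 µm glutathione beads / Reagent: FITC-arrestin peptide, 50 nM / Detection: HyperCyt-sampled flow cytometry, FL1 channel, ex 488/em 535 nm / Timing: 12 min plus 1 h, RT / Buffer or medium: PBS plus Tween 20 (0.05%) and BSA (0.1%)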
Lipid droplet – inhibitors of hepatocyte lipid droplet formation, primary screen, imaging, high-throughput imaging, BODIPY stain; AML12 mouse hepatocytes, oleate lipid droplets; inhibition, % at 6.5 µM; actives 0.4% (n = 240,000); AID 1656, 2009;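 active means lipid droplet intensity inhibited by at least 50%, with more than 500 cells counted; inconclusive means wells with under 300 cells, treated as cytotoxic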
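Material: mouse AML12 hepatocyte cell line, fixed after treatment; Timing: compound with oleate, overnight; Technique: high-content imaging of BODIPY-stained droplets and DAPI nuclei; Probe or stimulus: oleate, 100 µM final; Dosing: compound at 6.5 µM only.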
m5-HT2A agonist – mouse Htr2a agonists via beta-arrestin recruitment, primary screen, cell-based, luminescence; CHO-K1 mHTR2A beta-arrestin complementation; percent of 30 µM serotonin response; activation, % at 7.6 µM; actives 0.66% (n = 360,000); AID 624169, 2012;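 active means activation above a run cutoff, the mean activation of all tested compounds plus 3 SD, cut at about 14% in these data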;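 further: 0% = plate median of compound wells and 100% = 30 µM serotonin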
Target sequence (P35363 whole entry, looked up): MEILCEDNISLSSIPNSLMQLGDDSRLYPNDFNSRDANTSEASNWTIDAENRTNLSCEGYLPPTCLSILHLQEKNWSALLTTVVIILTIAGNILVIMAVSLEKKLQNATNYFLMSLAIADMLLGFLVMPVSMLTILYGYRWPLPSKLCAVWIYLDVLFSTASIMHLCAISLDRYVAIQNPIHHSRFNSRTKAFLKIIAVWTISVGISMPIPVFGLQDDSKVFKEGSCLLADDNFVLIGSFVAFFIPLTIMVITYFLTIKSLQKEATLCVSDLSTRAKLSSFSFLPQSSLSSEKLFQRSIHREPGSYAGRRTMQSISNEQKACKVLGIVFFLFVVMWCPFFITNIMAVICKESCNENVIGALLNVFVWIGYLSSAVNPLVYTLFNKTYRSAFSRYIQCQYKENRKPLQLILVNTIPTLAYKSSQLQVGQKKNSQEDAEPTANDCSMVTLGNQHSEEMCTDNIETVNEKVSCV
PfM18AAP inh-1 – PfM18AAP inhibitors, malaria aminopeptidase, primary screen, biochemical, QFRET, recombinant enzyme; M18 aspartyl aminopeptidase (Plasmodium falciparum 3D7); H-Glu-NHMec fluorogenic cleavage; inhibition, % at 7.35 µM; actives 1.2% (n = 290,000);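 active means inhibition above the campaign mean inhibition over all tested compounds plus 3 SD, cut at about 28% in these data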;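 further: 0% = plate median of test compound wells and 100% = 2 mM ZnCl2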
CendR NRP1 mod – modulators of CendR peptide binding to NRP-1, primary screen, biochemical, fluorescence polarization, uHTS; Neuropilin-1 (Homo sapiens), O14786; FAM-RPARPAR peptide binding to NRP-1; inhibition, % at 25 µM; actives 0.85% (n = 360,000);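 active means inhibition or corrected inhibition above about 18%, plus a signal ratio from 0.5 to 1.5, limit read from the data, passing the limit was not always enough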
Hep lipid conf – hepatocyte lipid droplet accumulation inhibitors, confirmation, imaging, AML12 mouse hepatocytes, single concentration, high-content | shares compounds with Lipid droplet | BODIPY lipid droplet imaging; droplets induced with 100 µM oleic acid | inhibition, % at 5.2 µM | actives 65% (n = 870) | AID 463183, 2010;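 active means inhibition of lipid droplet metric at least 50%, with more than 300 cells in each of four replicates; inconclusive means wells under 300 cells, flagged as toxic or low count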;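 further: plate controls were DMSO with oleic acid for no effect and 5 µM Triacsin-C for full effect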
AML12 cytotox – AML12 hepatocyte cytotoxicity, counter-screen for hepatic lipid droplet formation project, imaging, DAPI nuclear morphology imaging | shares compounds with Lipid droplet | AML12 mouse hepatocytes; stronger effect = higher value; cells fed 100 µM oleate overnight | z-score at 5 µM | actives 3% (n = 870); in the data active means z-score above about 6.3;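 further: compound exposure lasted overnight at 37 °C before fixation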
PfM18AAP inh-2 – PfM18AAP inhibitors, malaria aminopeptidase, confirmation, biochemical, QFRET, recombinant enzyme, triplicate; shares compounds with PfM18AAP inh-1; H-Glu-NHMec fluorogenic cleavage; inhibition, % at 7.35 µM; actives 28% (n = 2,400); AID 2170, 2009;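 active means mean inhibition over replicate wells above the hit cutoff set for the earlier primary screen, cut at about 29% in these data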;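 further: 0% = median of test compound wells and 100% = 2 mM ZnCl2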
CTSL1 counter – cathepsin L1 inhibitors, retest, confirmation, counter-screen for PFM18AAP inhibitor project, biochemical, QFRET, triplicate; 2,400 tested, under 10 active; inhibition, % at 5.96 µM; shares compounds with PfM18AAP inh-1; purified cathepsin L1, Z-Leu-Arg-MCA fluorescence;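 active means average inhibition across replicates above the hit cutoff set in the earlier primary screen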;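 further: 0% = median of test compound wells and 100% = Z-Phe-Ala-diazomethylketone 1 µM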
Starred values were filed as active, the others as inactive; ? = inconclusive; . = no result given. Shown are actives, neighbours in structure and some others; about 3.3% of the full set was active somewhere.

SMILES	HGIII-sPLA2 inh	Arrestin-AP2 inh	Lipid droplet	m5-HT2A agonist	PfM18AAP inh-1	CendR NRP1 mod	others
COC(=O)C1CN(C#N)N(c2ccc(Cl)cc2)C12c1ccccc1-c1ccccc12 (stereo unspecified)	.	2	131*	-3	2	-13	Hep lipid conf=?;AML12 cytotox=36*
CN1CCN2c3ccc(N)cc3CC3(C(=O)NC(=O)NC3=O)C2C1 (stereo unspecified)	0	47	8	2	44*	-1	PfM18AAP inh-2=-45;CTSL1 counter=2
COc1ccc(-n2c(/C=C/c3ccc(O)c(O)c3)nc3ccccc3c2=O)cc1	-2	6	13	1	63*	-92	PfM18AAP inh-2=45*;CTSL1 counter=1
C/C(CC(c1ccccc1)c1c(O)c2ccccc2oc1=O)=N\Nc1ccc([N+](=O)[O-])cc1[N+](=O)[O-] (stereo unspecified)	0	9	-1	-4	36*	-4	PfM18AAP inh-2=-28;CTSL1 counter=-1
O=C(CN1CCCC1)Nc1ccc(Cl)cc1C(=O)c1ccccc1	4	-26	3	1	3	9
O=C1NC(=O)C(=Cc2ccc(-c3ccc(F)cc3O)o2)C(=O)N1	1	19	-2	1	51*	-37	PfM18AAP inh-2=58*;CTSL1 counter=0
O=C1C2CCN(CC2)C1Cc1ccccc1O (stereo unspecified)	1	.	.	.	-2	.
C(#CCN1CCCCC1)CN1CCCCC1	.	.	.	1	.	6
CC(=O)c1ccc(OCC(=O)N2CCCC(N3CCN(c4ccccc4C)CC3)C2)cc1 (stereo unspecified)	-8	-13	-2	-8	-1	9
CN(C)C1C(=O)C(C(N)=O)=C(O)C2(O)C(=O)C3=C(O)c4c(O)cccc4C(C)(O)C3C(O)C12 (stereo unspecified)	3	26	-12	3	56*	-14	PfM18AAP inh-2=-21;CTSL1 counter=1
CCOC(=O)C1=C(N)Oc2c(c(=O)oc3ccccc23)C12C(=O)N(C)c1ccccc12 (stereo unspecified)	4	14	.	0	1	-17
COC(=O)C(O)(c1ccc(N=Cc2ccccc2O)c(C)c1)C(F)(F)F (stereo unspecified)	3	10	7	-5	3	-6
C[C@H](NC(=O)OCc1ccccc1)C(=O)NC(Cc1ccccc1)P(=O)(Oc1ccccc1)Oc1ccccc1 (stereo partly specified)	-18	.	.	.	.	.
CC(=O)C1=C(C)OC2=C(C(=O)CCC2)[C@@]12C(=O)N(C)c1ccccc12	0	.	.	.	.	.
CCCNC(=O)N1[C@H]2CC[C@@H]1C(C(=O)OC)=C(c1cccc(OC)c1OC)C2	6	-9	.	-2	.	10
CCN(CC)c1ccc(N=Cc2c(O)n(Cc3ccco3)c(=O)[nH]c2=O)cc1	-9	-12	-2	0	42*	-38	PfM18AAP inh-2=-52;CTSL1 counter=0
C[N+]1(C)[C@@H]2CC[C@H]1CC(OC(=O)[C@@H](CO)c1ccccc1)C2 (stereo partly specified)	5	-1	-1	0	44*	7	PfM18AAP inh-2=33*;CTSL1 counter=-2
CN1CCN(c2ccc([N+](=O)[O-])c(Sc3nncn3C)c2)CC1	8	4	19	-3	5	3
COC(=O)C1=C(c2ccccc2OCc2ccccc2)C[C@@H]2CC[C@H]1N2C(=O)NCc1ccc(F)cc1	-15	1	.	-6	.	22*
CC(C)OC(=O)C1C(c2ccc(I)cc2)CC2CCC1N2C (stereo unspecified)	-3	.	.	.	.	.
O=C1CCC2(O)C3Cc4ccc(O)c5c4C2(CCN3Cc2ccoc2)C1O5 (stereo unspecified)	-25	.	.	7	.	-4
O=C1NC(=O)C(=Cc2ccc(-c3ccc(Cl)cc3)o2)C(=O)N1	.	18	0	-6	33*	-95	PfM18AAP inh-2=19;CTSL1 counter=-4
Cn1cc(/C=C2\C(=O)NC(=O)N(c3ccccc3)C2=O)c2ccccc21	6	34	-3	-6	35*	120	PfM18AAP inh-2=39*;CTSL1 counter=1
COc1cc2c(cc1/C=C/[N+](=O)[O-])OCO2	3	17	5	3	38*	2	PfM18AAP inh-2=17;CTSL1 counter=1
COc1ccc(/C=N\N=C(N)N)cc1	5	7	4	-3	-1	0
SMILES	HGIII-sPLA2 inh	Arrestin-AP2 inh	Lipid droplet	m5-HT2A agonist	PfM18AAP inh-1	CendR NRP1 mod	others
COC(=O)C1=C(C)NC(=S)NC1c1ccc(N(CCCl)CCCl)cc1Cl (stereo unspecified)	13	-5	.	-4	.	-1
CCc1ccc(N2C(=O)NC(=O)/C(=C\c3cc(C)n(-c4cc(C(=O)O)cc(C(=O)O)c4)c3C)C2=O)cc1	-10	6	-3	3	32*	-64	PfM18AAP inh-2=-22;CTSL1 counter=-1
C=CC(=O)OCCO	-3	1	.	1	.	1
O=c1[nH]c2ccccc2n1C1CCN(C(CCc2ccccc2)c2nnnn2C2CCCCC2)CC1 (stereo unspecified)	-1	.	.	1	.	-1
O=C(O)CC1OCC=C2CN3CCC45C6=CC(=O)C(=O)C([N+](=O)[O-])=C6NC4C1C2CC35 (stereo unspecified)	.	-6	-8	6	24	25*
O=C(CNCc1c(F)cccc1F)N1CCC2(CC1)OCCO2	3	.	.	.	.	.
CC1=C(C(=O)O)N2C(=O)[C@@H](NC(=O)CCCC(=O)O)[C@H]2SC1	13	0	4	1	36*	-8	PfM18AAP inh-2=15;CTSL1 counter=3
CC(C)CCn1c(=O)c(C(=O)NCc2ccco2)c(O)c2ccccc21	0	8	-6	7	-15	-9
CC1CCC/C=C/C2CC(O)CC2C(O)/C=C/C(=O)O1 (stereo unspecified)	9	7	110*	-3	-11	8	Hep lipid conf=114*;AML12 cytotox=17*
